Assay outcomes: PubChem BioAssay, several laboratories
RGS7-Gao reg – RGS7-Galphao binding modulators, primary screen, biochemical, multiplexed bead flow cytometry | binding response (% of control), % at 10 µM | actives lie on both sides | Guanine nucleotide-binding protein G(o) subunit alpha (Homo sapiens), P09471 | hit rate 0.35% among 220,000; in the data active = binding response below about 49% or above about 150%; inconclusive = no clear call, values can overlap the other calls; inactive = in between;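 note: fluorescent Galphao held in activated GDP-AlF4 state binding bead-coupled RGS7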
Target sequence (P09471 whole entry, looked up): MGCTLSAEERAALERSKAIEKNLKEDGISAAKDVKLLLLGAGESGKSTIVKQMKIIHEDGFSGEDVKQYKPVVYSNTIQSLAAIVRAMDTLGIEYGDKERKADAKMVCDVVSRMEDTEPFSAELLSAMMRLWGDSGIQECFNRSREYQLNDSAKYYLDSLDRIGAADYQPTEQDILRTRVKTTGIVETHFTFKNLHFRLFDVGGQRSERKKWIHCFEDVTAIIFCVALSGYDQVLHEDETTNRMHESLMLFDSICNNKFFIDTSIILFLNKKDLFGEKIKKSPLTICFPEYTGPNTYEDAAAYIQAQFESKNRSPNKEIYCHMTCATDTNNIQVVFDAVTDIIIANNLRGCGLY
Calb biofilm kill – clotrimazole potentiators killing C. albicans biofilm, primary screen, 4-compound mixtures; C. albicans biofilm persisters + clotrimazole, fluorescence viability; primary screen in compound mixtures of four per well; hit rate 0.02% among 120,000; inhibition, % at 7.6 µM;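 active = inhibition above 30.3% in the primary screen of four-compound pools, then above 30% when the compound was retested; inconclusive = passed the primary limit but could not be retested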;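 note: compounds exposed to preformed 24 h biofilms for 48 h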
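System: C. albicans CAF4-2 wild-type biofilms; Medium: RPMI/MOPS medium, pH 7.0; Reagent: Clotrimazole, 50 µg/mL; Times: biofilm formation 24 h, compound exposure 48 h, 37 °C; Detection: 2-h Alamar Blue fluorescence, 535/590 nm excitation/emission; Evaluation: percent inhibition of biofilm viability.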
RGS4-Gao reg – modulators of RGS4 binding to Galphao, primary screen, biochemical, multiplexed bead flow cytometry. hit rate 0.33% among 220,000. Guanine nucleotide-binding protein G(o) subunit alpha (Homo sapiens), P09471. actives lie on both sides. AID 1415, 2008. binding response (% of control), % at 10 µM; in the data active = binding response below about 49% or above about 150%; inactive = in between;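 note: fluorescent Galphao activated with aluminum fluoride binding bead-coupled RGS4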
RGS8-Gao – RGS8-Galphao binding modulators, primary screen, biochemical, multiplexed bead flow cytometry; Guanine nucleotide-binding protein G(o) subunit alpha (Homo sapiens), P09471; actives lie on both sides; response (percent of control binding), % at 10 µM; hit rate 0.34% among 220,000; AID 1423, 2008; in the data active = response below about 60% or above about 140%; inactive = in between;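 note: Galphao activated as the GDP aluminium fluoride complex binding bead-coupled RGS8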
RGS16-Gao – modulators of RGS16 binding to Galphao, primary screen, biochemical, human proteins, multiplexed bead flow cytometry. Regulator of G-protein signaling 16 (Homo sapiens) + Guanine nucleotide-binding protein …. bead-based flow cytometry RGS16-Galphao binding, fluorescence; actives lie on both sides. binding response (% of control), % at 10 µM. hit rate 0.38% among 220,000. AID 1441, 2008;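 note: Galphao activated by GDP with aluminum fluoride before binding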
RGS-Gao – modulators of RGS–Galpha-o binding, primary screen, biochemical, multiplexed beads, flow cytometry, RGS4/7/8/16/19. shares compounds with RGS16-Gao. multiplexed bead flow cytometry. RGS4–Galpha-o binding response, % at 10 µM. hit rate 99% among 1,600;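 note: fluorescently labeled Galpha-o bound to GDP with aluminium fluoride binding biotinylated RGS beads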
Biotin-avidin – disruption of biotin probe capture by avidin, counter-screen for RGS protein interaction modulators, biochemical, flow cytometry, bead-based; shares compounds with RGS16-Gao; streptavidin beads, fluorescein-biotin binding; inhibition, % at 10 µM; 1,700 tested, under 10 active;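 active = inhibition above 50%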;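 note: median green fluorescence of gated singlet beads compared with DMSO control wells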
RGS8-Gao confirm – RGS8-Galphao binding modulators, confirmation, biochemical, multiplexed bead flow cytometry, single concentration; shares compounds with RGS16-Gao; bead-based flow cytometry RGS8-Galphao binding, fluorescence; actives lie on both sides; binding response (% of control), % at 10 µM; hit rate 3% among 1,700; in the data active = binding response below about 72% or above about 130%; inactive = in between;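 note: Galphao activated as GDP AlF4 complex before binding bead RGS8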
RGS7-Gao single – RGS7-Galphao binding modulators, confirmation, biochemical, multiplexed bead flow cytometry, single concentration; shares compounds with RGS16-Gao; bead-based flow cytometry RGS7-Galphao binding; actives lie on both sides; response (percent of control binding), % at 10 µM; hit rate 7.8% among 1,700; AID 1837, 2009; in the data active = response below about 75% or above about 130%; inactive = in between;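 note: fluorescent Galphao activated with GDP and aluminum fluoride binding bead-coupled RGS7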
RGS16-Gao conf – modulators of RGS16-Galphao protein binding, confirmation, biochemical, single concentration, multiplexed bead flow cytometry; shares compounds with RGS16-Gao; bead-based flow cytometry; actives lie on both sides; response (% of control binding), % at 10 µM; hit rate 4% among 1,700; AID 1838, 2009; in the data active = response below about 74% or above about 130%; inactive = in between;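 note: Galphao activated as the GDP aluminium fluoride complex binding bead-coupled RGS16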
RGS4-Gao single – modulators of RGS4-Galphao protein binding, confirmation, biochemical, single concentration, multiplexed bead flow cytometry; shares compounds with RGS16-Gao; actives lie on both sides; binding response (% of control), % at 10 µM; hit rate 4% among 1,700; AID 1840, 2009; in the data active = binding response below about 74% or above about 130%; inactive = in between
RGS19-Gao conf – regulators of RGS19-Galphao binding, confirmation, biochemical, single point, multiplexed bead flow cytometry; response (percent of control binding), % at 10 µM; hit rate 5% among 1,700; bead-based flow cytometry RGS19-Galphao binding; actives lie on both sides; shares compounds with RGS16-Gao; in the data active = response below about 50% or above about 160%; inactive = in between
Target sequence (P09471 whole entry, looked up): as above
Target sequence (P49795 whole entry, looked up): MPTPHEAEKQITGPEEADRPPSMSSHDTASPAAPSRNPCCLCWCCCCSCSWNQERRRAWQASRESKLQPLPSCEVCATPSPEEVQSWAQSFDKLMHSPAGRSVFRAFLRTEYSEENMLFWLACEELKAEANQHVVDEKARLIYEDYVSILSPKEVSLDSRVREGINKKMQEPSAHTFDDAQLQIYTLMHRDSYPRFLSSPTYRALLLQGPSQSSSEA
Large screens that a line does not name were inactive (follow-up assays come after a bar, where shown); [ ] = remark or other dose. Hits are enriched below; roughly 0.74% of the tested compounds scored in any of these assays. Unless noted, the rule behind the calls is not given here.

O=C(NCc1ccccc1Cl)NCc1ccccc1Cl	RGS7-Gao reg inconclusive, RGS4-Gao reg 43.1 | Biotin-avidin inactive | RGS8-Gao confirm inactive | RGS7-Gao single inactive | RGS16-Gao conf inactive | RGS4-Gao single inactive | RGS19-Gao conf inactive
Cc1ccc2c(c1)NC(=O)C(CC(=O)NCc1cccnc1)O2 (stereo unspecified)	RGS4-Gao reg 154[activator], RGS8-Gao 161[activator] (no result: Calb biofilm kill) | Biotin-avidin inactive | RGS8-Gao confirm inactive | RGS7-Gao single inactive | RGS16-Gao conf inactive | RGS4-Gao single inactive | RGS19-Gao conf inactive
C=C(C)CC(NCCc1ccccc1)c1ccco1 (stereo unspecified)	RGS4-Gao reg 155.8[activator] | Biotin-avidin inactive | RGS8-Gao confirm inactive | RGS7-Gao single inactive | RGS16-Gao conf inactive | RGS4-Gao single inactive | RGS19-Gao conf inactive
Cc1ccc(-n2cccc2/C=C2/C(=N)N3C(=NC2=O)SN=C3S(C)(=O)=O)cc1Cl	RGS7-Gao reg 45 | RGS-Gao 72
COc1ccc(CCNC(=O)COC(=O)c2cc(OC)c(OC)cc2OC)cc1OC	RGS7-Gao reg 172[activator], RGS4-Gao reg 173[activator], RGS8-Gao 174[activator], RGS16-Gao 199[activator] | Biotin-avidin inactive | RGS8-Gao confirm inactive | RGS7-Gao single inactive | RGS16-Gao conf inactive | RGS4-Gao single inactive | RGS19-Gao conf inactive
CC12CCC(C(=O)N(NC(=O)c3cc(Cl)ccc3O)C1=O)C2(C)C (stereo unspecified)	none (no result: Calb biofilm kill)
Cc1cc(C(=O)NN)c(Cl)cc1Cl	RGS7-Gao reg inconclusive, RGS4-Gao reg 20.9, RGS8-Gao 26.8, RGS16-Gao 12.7 | Biotin-avidin inactive | RGS8-Gao confirm inactive | RGS7-Gao single inactive | RGS16-Gao conf inactive | RGS4-Gao single inactive | RGS19-Gao conf inactive
CCCC[n+]1ccn(-c2nc3ccccc3nc2[N-]S(=O)(=O)c2ccccc2)c1	none (no result: RGS7-Gao reg, Calb biofilm kill) | Biotin-avidin inactive | RGS8-Gao confirm inactive | RGS7-Gao single inactive | RGS16-Gao conf inactive | RGS4-Gao single inactive | RGS19-Gao conf inactive
NC(=S)N/N=C1/CCSc2ccc3ccccc3c21	none
CCC(=O)c1ccc(OCC(=O)N2CCc3cc(OC)c(OC)cc3C2)cc1	RGS7-Gao reg -12, RGS4-Gao reg -33, RGS8-Gao 9.6, RGS16-Gao -36 (no result: Calb biofilm kill) | Biotin-avidin inactive | RGS8-Gao confirm inactive | RGS7-Gao single inactive | RGS16-Gao conf inactive | RGS4-Gao single inactive | RGS19-Gao conf inactive
Cc1ccc(-c2nnc(N3CCCCC3)c3ccccc23)cc1S(=O)(=O)NCC1CCCO1 (stereo unspecified)	none (no result: Calb biofilm kill)
CS(=O)(=O)NCC(c1ccco1)N1CCN(c2ccc(F)cc2)CC1 (stereo unspecified)	none
CC1=C(C(=O)NCc2ccccc2)C(c2cccs2)n2ncnc2N1 (stereo unspecified)	RGS16-Gao -63.1 (no result: Calb biofilm kill) | RGS-Gao 69.4 | Biotin-avidin inactive | RGS8-Gao confirm inactive | RGS7-Gao single inactive | RGS16-Gao conf inactive | RGS4-Gao single inactive | RGS19-Gao conf inactive
O/N=C/c1cccnc1Sc1ccccc1	RGS7-Gao reg 157[activator], RGS4-Gao reg 152[activator], RGS8-Gao 162[activator], RGS16-Gao 180[activator] | Biotin-avidin inactive | RGS8-Gao confirm inactive | RGS7-Gao single inactive | RGS16-Gao conf inactive | RGS4-Gao single inactive | RGS19-Gao conf inactive
COc1cc2c(cc1OC)C(C(=O)NCc1cccnc1)C(c1cccnc1)N(C)C2=O (stereo unspecified)	RGS7-Gao reg 170[activator] (no result: Calb biofilm kill) | RGS-Gao 119
COC(=O)C1(C(=O)OC)NOC2C(=O)N(N(C)c3ncc(C(F)(F)F)cc3Cl)C(=O)C21 (stereo unspecified)	none
Cc1ccc(NC(=O)C(C)Sc2nnc(-c3cccnc3)n2-c2ccccc2)cc1 (stereo unspecified)	none (no result: Calb biofilm kill)
CCOC(=O)N1CCN(C(=O)CN(Cc2ccc(Cl)cc2)S(=O)(=O)c2ccc(C)cc2)CC1	none (no result: Calb biofilm kill, RGS16-Gao) | Biotin-avidin inactive | RGS8-Gao confirm inactive | RGS7-Gao single inactive | RGS16-Gao conf inactive | RGS4-Gao single inactive | RGS19-Gao conf inactive
CCNC(=O)NC(=O)CSc1ccc(NC(C)=O)cc1	RGS4-Gao reg 46.9 (no result: Calb biofilm kill) | Biotin-avidin inactive | RGS8-Gao confirm inactive | RGS7-Gao single inactive | RGS16-Gao conf inactive | RGS4-Gao single inactive | RGS19-Gao conf inactive
O=C(O)CCC(CNS(=O)(=O)c1ccccc1)C(F)(F)F (stereo unspecified)	none
CC(C)n1nc(C(=O)OCC(=O)c2c[nH]c3ccccc23)c2ccccc2c1=O	none (no result: RGS7-Gao reg, Calb biofilm kill, RGS4-Gao reg, RGS8-Gao, RGS16-Gao) | Biotin-avidin inactive | RGS8-Gao confirm inactive | RGS7-Gao single inactive | RGS16-Gao conf inactive | RGS4-Gao single inactive | RGS19-Gao conf inactive
COc1cc(NC(=O)C2CC(=O)NC3=C2C(=O)CCC3)c(OC)cc1Cl (stereo unspecified)	none (no result: Calb biofilm kill)
O=C(CN(C(=O)Cn1nnc(-c2ccccc2F)n1)c1cccc2c1CCCC2)NCc1ccccc1	none (no result: Calb biofilm kill)
COc1ccc(NC(=O)Nc2nnc(-c3ccccc3SCc3ccccc3)s2)cc1	none (no result: RGS7-Gao reg, Calb biofilm kill, RGS4-Gao reg, RGS8-Gao, RGS16-Gao) | Biotin-avidin inactive | RGS8-Gao confirm inactive | RGS7-Gao single inactive | RGS16-Gao conf inactive | RGS4-Gao single inactive | RGS19-Gao conf inactive
CC(=O)Nc1cc(NC(C)=O)ncn1	RGS7-Gao reg inconclusive
COc1ccccc1OCc1csc(NC(=O)c2ccco2)n1	RGS7-Gao reg -7.5, RGS4-Gao reg -19.4, RGS8-Gao 3.4 (no result: Calb biofilm kill) | Biotin-avidin inactive | RGS8-Gao confirm inactive | RGS7-Gao single inactive | RGS16-Gao conf inactive | RGS4-Gao single inactive | RGS19-Gao conf inactive
Cc1cc(C(N)=O)nn1-c1c(Cl)cc(Cl)cc1Cl	RGS7-Gao reg inconclusive
Cn1cnnc1SCC(=O)Nc1c(F)cc(F)cc1Br	none (no result: RGS7-Gao reg, Calb biofilm kill, RGS4-Gao reg, RGS8-Gao, RGS16-Gao) | Biotin-avidin inactive | RGS8-Gao confirm inactive | RGS7-Gao single inactive | RGS16-Gao conf inactive | RGS4-Gao single inactive | RGS19-Gao conf inactive
